Results on 16 compounds are retold here after ChEMBL document CHEMBL4706717, “Covalent Occlusion of the RORγt Ligand Binding Pocket Allows Unambiguous Targeting of an Allosteric Site” (ACS Med Chem Lett, 2021).

The target in experiment [1] is T1, Peroxisome proliferator-activated receptor gamma (Homo sapiens) (UniProt P37231).
T1 sequence (whole entry): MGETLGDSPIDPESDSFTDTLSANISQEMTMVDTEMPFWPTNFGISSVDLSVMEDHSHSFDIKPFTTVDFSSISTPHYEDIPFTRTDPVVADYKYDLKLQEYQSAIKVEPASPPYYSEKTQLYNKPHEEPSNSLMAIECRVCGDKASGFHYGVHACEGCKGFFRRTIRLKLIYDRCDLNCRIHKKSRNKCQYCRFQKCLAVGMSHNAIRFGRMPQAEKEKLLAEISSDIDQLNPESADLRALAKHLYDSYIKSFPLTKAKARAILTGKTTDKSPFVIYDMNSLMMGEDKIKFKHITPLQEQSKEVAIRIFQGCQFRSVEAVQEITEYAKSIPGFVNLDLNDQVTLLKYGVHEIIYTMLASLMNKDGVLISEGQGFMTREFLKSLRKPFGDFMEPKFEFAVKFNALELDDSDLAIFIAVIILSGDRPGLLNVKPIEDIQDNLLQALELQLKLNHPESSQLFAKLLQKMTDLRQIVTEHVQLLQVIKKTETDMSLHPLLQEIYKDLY
Kind of experiment: Binding affinity to PPARgamma (unknown origin).

Experiment [2] addresses T2, Nuclear receptor ROR-gamma (Homo sapiens, UniProt P51449).
T2 sequence (P51449 whole entry): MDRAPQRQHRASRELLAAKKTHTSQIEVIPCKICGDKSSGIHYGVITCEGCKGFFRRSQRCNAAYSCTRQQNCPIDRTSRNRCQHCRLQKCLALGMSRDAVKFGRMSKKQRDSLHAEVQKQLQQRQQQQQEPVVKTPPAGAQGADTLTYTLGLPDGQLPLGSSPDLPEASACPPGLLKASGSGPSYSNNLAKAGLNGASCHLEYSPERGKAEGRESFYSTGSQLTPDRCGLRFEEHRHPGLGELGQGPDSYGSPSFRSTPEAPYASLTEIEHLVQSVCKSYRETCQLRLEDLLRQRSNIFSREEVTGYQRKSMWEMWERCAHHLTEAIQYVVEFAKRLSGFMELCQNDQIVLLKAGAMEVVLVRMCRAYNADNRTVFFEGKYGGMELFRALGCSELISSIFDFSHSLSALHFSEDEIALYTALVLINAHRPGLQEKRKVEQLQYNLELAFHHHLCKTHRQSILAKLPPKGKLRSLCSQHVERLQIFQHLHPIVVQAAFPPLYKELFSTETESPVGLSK
Kind of experiment: Orthosteric inverse agonist activity at recombinant human N-terminal His6-tagged RORgammat ligand binding domain (265 to 518 residues) expressed in Escherichia coli BL21 (DE3) assessed as reduction in coactivator, N-terminal biotinylated SRC-1 box2 peptide recruitment incubated for 60 mins by TR-FRET assay. (In general: Time-resolved FRET reads energy transfer from a long-lived donor to a nearby acceptor.)

Experiment [3] addresses T3, Nuclear receptor ROR-gamma (Homo sapiens) (UniProt P51449).
T3 sequence (whole entry): T2 sequence (P51449 whole entry)
The note with it: filed as inverse agonist, dose 10.0 µM.

Experiment [4] addresses T3, Nuclear receptor ROR-gamma (Homo sapiens). Particulars: filed as inverse agonist, dose 10.0 µM. The source holds these as a separate data set.
The target is the same in experiment [5]. The experiment in a line: Orthosteric agonist activity at GW9662-ligated recombinant human N-terminal His6-tagged RORgammat ligand binding domain (265 to 518 residues) expressed in Escherichia coli BL21 (DE3) assessed as increase in coactivator, N-terminal biotinylated SRC-1 box2 peptide recruitment in presence of GW9662 incubated for 60 mins by TR-FRET assay. The method, boiled down:
(§1)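 Dose response: probe and His6-RORγt LBD (265-518, 20 μM) co-titrated (1.4x series, top 10 eq, 200 μM) in pH 5.8 TRIS/NaCl/CHAPS/BSA buffer overnight (4°C or RT per compound). Then 100 nM LBD, 100 nM biotin-SRC-1 box2, Tb anti-His, d2-streptavidin in HEPES pH 7.5, 150 mM NaCl, 5 mM DTT, 0.1% BSA, 0.1 mM CHAPS, 1% DMSO; top probe 1 μM; 60 min RT; 665/620 nm ratio; four-parameter fit; triplicate, ≥2 experiments.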

For experiment [6] the target is unchanged. The experiment in a line: Orthosteric agonist activity at 2-chloro-5-nitro-N-o-tolylbenzamide-ligated recombinant human N-terminal His6-tagged RORgammat ligand binding domain (265 to 518 residues) expressed in Escherichia coli BL21 (DE3) assessed as increase in coactivator, N-terminal biotinylated SRC-1 box2 peptide recruitment in presence of 2-chloro-5-nitro-N-o-tolylbenzamide incubated for 60 mins by TR-FRET assay. The method, boiled down:
as §1

Experiment [7] shares this target. Kind of experiment: Orthosteric agonist activity at 2-chloro-N-(2,6-dimethylphenyl)-5-nitrobenzamide-ligated recombinant human N-terminal His6-tagged RORgammat ligand binding domain (265 to 518 residues) expressed in Escherichia coli BL21 (DE3) assessed as increase in coactivator, N-terminal biotinylated SRC-1 box2 peptide recruitment in presence of 2-chloro-N-(2,6-dimethylphenyl)-5-nitrobenzamide incubated for 60 mins by TR-FRET assay. The method, boiled down: as §1

Experiment [8] shares this target. Kind of experiment: Orthosteric agonist activity at 2-chloro-5-nitro-N-(2-(trifluoromethyl)phenyl)benzamide-ligated recombinant human N-terminal His6-tagged RORgammat ligand binding domain (265 to 518 residues) expressed in Escherichia coli BL21 (DE3) assessed as increase in coactivator, N-terminal biotinylated SRC-1 box2 peptide recruitment in presence of 2-chloro-5-nitro-N-(2-(trifluoromethyl)phenyl)benzamide incubated for 60 mins by TR-FRET assay. The method, boiled down: as §1

For the next experiment, the species on record is Homo sapiens. The experiment in a line: Binding affinity to recombinant human N-terminal His6-tagged RORgammat ligand binding domain (265 to 507 residues) Cys320Ala mutant expressed in Escherichia coli BL21 (DE3) incubated for overnight by Q-TOF-MS analysis. The method, boiled down:
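Ligation of His6-RORγt LBD (residues 265-507, used for mutagenesis work) at 20 μM with 5-10 eq probe in 50 mM TRIS (pH 5.3-5.8), 50 mM NaCl, 5 mM CHAPS, 0.1% BSA, continuous mixing overnight at 4°C or RT; LC-MS Q-TOF, deconvoluted spectra; percent ligation from ratio of mass peaks.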

pIC50: −log10 of the molar value. The source made the active and inactive calls. No cut-off for these calls is given here.

As to `CC(C)NC(=O)c1cc([N+](=O)[O-])ccc1Cl`, in experiment [1], the result was Active.

Consider `O=C(Nc1ccc([N+](=O)[O-])cc1)c1cc([N+](=O)[O-])ccc1Cl`, for which, in experiment [1], the outcome was Active.

Take `Cc1cccc(NC(=O)c2cc([N+](=O)[O-])ccc2Cl)c1`: the result in experiment [1] was Active.

One may read the pIC50 as −log10 of the IC50, conventionally taken in molar units. `Cc1ccccc1NC(=O)c1cc([N+](=O)[O-])ccc1Cl`: the pIC50 in experiment [2] is 7.11. Moreover, the outcome in experiment [1] was Active.

A word on the ΔTm: it is the change in melting temperature against a reference sample. Turning to `C[C@H]1O[C@@H](O[C@H]2[C@@H](O)C[C@H](O[C@H]3[C@@H](O)C[C@H](O[C@H]4CC[C@@]5(C)[C@H](CC[C@@H]6[C@@H]5C[C@@H](O)[C@]5(C)[C@@H](C7=CC(=O)OC7)CC[C@]65O)C4)O[C@@H]3C)O[C@@H]2C)C[C@H](O)[C@@H]1O`, the shift in melting temperature (ΔTm) in experiment [3] is -0.2 °C.

With `O=C(O)c1ccc(NCc2c(-c3c(Cl)cccc3C(F)(F)F)noc2-c2cc[nH]c2)cc1`, the ΔTm in experiment [4] was 2.1 °C.

For `O=C(Nc1ccsc1)c1cc([N+](=O)[O-])ccc1Cl`, in [2], the pIC50 is 6.91. The outcome in [1] was Active.

Take `O=C(NC1CCCCC1)c1cc([N+](=O)[O-])ccc1Cl`: in [1], the result was Active.

Regarding `O=C(Nc1ccccc1)c1cc(Cl)ccc1[N+](=O)[O-]`, the outcome in experiment [1] was inactive.

As for `O=C(NCc1ccccc1)c1cc([N+](=O)[O-])ccc1Cl`, in [1], the outcome was Active.

For the compound `O=C(c1cc([N+](=O)[O-])ccc1Cl)n1cccc1`, the result in experiment [1] was inactive.

`CC(C)CCC[C@@H](C)[C@H]1CC[C@H]2[C@@H]3CC=C4C[C@@H](O)CC[C@]4(C)[C@H]3CC[C@]12C`: the outcome in experiment [5], in experiment [6], in experiment [7] and in [8] was inactive.

Consider `Cc1ccc(NC(=O)c2cc([N+](=O)[O-])ccc2Cl)cc1`, for which the outcome in experiment [1] was Active.

`C=CCNC(=O)c1cc([N+](=O)[O-])ccc1Cl`: the outcome in experiment [1] was Active.

For the compound `COc1ccc(NC(=O)c2cc([N+](=O)[O-])ccc2Cl)cc1`, in experiment [1], the outcome was Active.

As to `O=C(Nc1ccccc1)c1cc([N+](=O)[O-])ccc1Cl`, in the experiment listed under Homo sapiens, the result was inactive. Also, the pIC50 in experiment [2] was 7.07.
